Results reported in ChEMBL document CHEMBL2401652 (J Med Chem, 2013).
Active and inactive are the calls of the source. The calls are words filed in the database; no cut-off is given here.

Tests used:
T98G [1] = assay: Induction of apoptosis in human T98G cells at 30 uM after 24 hrs by dUTP-FITC staining-based TUNEL assay (reference value: 1.88%); format: functional
T98G [2] = assay: Induction of apoptosis in human T98G cells assessed as PARP cleavage at 50 uM after 24 hrs by Western blot analysis; format: functional, cell-based
Method in brief: (§1)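 Cells (1.5 × 10^6) exposed 24 h to compound (25 or 50 μM). 50 μg protein per lane resolved on 10% SDS-PAGE and transferred to nitrocellulose. Membrane blocked in 2% TBS-BSA, then probed with primary antibody overnight at 4 °C and HRP secondary. Detection by ECL, with β-actin as loading control. Untreated control run in parallel.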

T98G [3] = assay: Downregulation of total Bid expression in human T98G cells at 50 uM after 24 hrs by Western blot analysis; format: functional, cell-based
Method in brief: (§2)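 Cells (1.5 × 10^6) treated 24 h at 25 or 50 μM; 50 μg protein per lane on 10% SDS-PAGE, nitrocellulose, 2% TBS-BSA block, primary antibody overnight at 4 °C, HRP secondary, ECL detection; β-actin loading control; untreated controls in parallel.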

T98G [4] = assay: Induction of apoptosis in human T98G cells assessed as procaspase-8 cleavage at 50 uM after 24 hrs by Western blot analysis; format: functional, cell-based; method in brief: as §1
K562 = assay: Cytotoxicity against human K562 cells assessed as growth inhibition after 48 hrs by MTT assay; conditions: K562, 48 h
[5] = Cytotoxicity against human U87MG cells assessed as growth inhibition after 48 hrs by MTT assay; conditions: U-87 MG
[6] = Cytotoxicity against human Panc 10.05 cells assessed as growth inhibition after 48 hrs by MTT assay; conditions: Panc1005, 48 h
[7] = Cytotoxicity against human CEMC-7 cells assessed as growth inhibition after 48 hrs by MTT assay; conditions: CEMC-7, 48 h
NCI-H23 = assay: Cytotoxicity against human NCI-H23 cells assessed as growth inhibition after 48 hrs by MTT assay; conditions: NCI-H23, 48 h
[8] = Cytotoxicity against human U373MG cells assessed as growth inhibition after 48 hrs by MTT assay; conditions: U373 MG
T98G [9] = assay: Induction of apoptosis in human T98G cells assessed as procaspase-7 cleavage at 50 uM after 24 hrs by Western blot analysis; format: functional, cell-based; method in brief: as §1
MOLT-4 = assay: Cytotoxicity against human MOLT4 cells assessed as growth inhibition after 48 hrs by MTT assay; conditions: MOLT-4, 48 h
T98G [10] = assay: Induction of mitochondrial transmembrane depolarization in human T98G cells at 30 uM after 24 hrs by JC1 staining-based flow cytometric analysis (reference value: 10.26%); format: functional
T98G [11] = assay: Induction of apoptosis in human T98G cells assessed as procaspase-9 cleavage at 50 uM after 24 hrs by Western blot analysis; format: functional, cell-based; method in brief: as §1
[12] = Cytotoxicity against human LN229 cells assessed as growth inhibition after 48 hrs by MTT assay; conditions: LN-229, 48 h
T98G [13] = assay: Induction of apoptosis in human T98G cells assessed as induction of DNA damage at 20 uM after 24 hrs by comet assay relative to untreated control; format: functional
Method in brief: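 T98G cells (1 × 10^5) treated 24 h with 0 or 20 μM. About 20000 cells embedded in 0.5% low-melting agarose and lysed overnight at 4 °C at pH 10. Alkaline electrophoresis (pH 13) for 30 min at 300 mA at 4 °C, then ethidium bromide staining. Tail length (nucleus centre to tail tip) from ≥20 comets, reported as mean ± SD.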

[14] = Binding affinity to DNA (unknown origin) at 100 uM after 2 hrs by UV-Vis absorption spectroscopic analysis
Method in brief: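 DNA (100 μg/mL; stock 1.0 mg/mL in 50 mM Tris-HCl pH 7.5, 50 mM NaCl) with ligand fixed at 100 μM; incubated at 37 °C, then diluted six-fold; absorbance scanned 220–350 nm at 25 °C, 1 cm quartz cell; 260 nm band monitored.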

HeLa = assay: Cytotoxicity against human HeLa cells assessed as growth inhibition after 48 hrs by MTT assay
A549 = assay: Cytotoxicity against human A549 cells assessed as growth inhibition after 48 hrs by MTT assay; conditions: A549, 48 h
HCT-116 = assay: Cytotoxicity against human HCT116 cells assessed as growth inhibition after 48 hrs by MTT assay; conditions: HCT-116, 48 h
T98G [15] = assay: Downregulation of Bcl-xL expression in human T98G cells at 50 uM after 24 hrs by Western blot analysis; format: functional, cell-based; method in brief: as §2
T98G [16] = assay: Induction of apoptosis in human T98G cells at 30 uM after 24 hrs by 7-AAD-based FACS flow cytometric analysis (reference value: 5.3%); format: functional
PANC-1 [17] = assay: Induction of mitochondrial transmembrane depolarization in human PANC1 cells at 30 uM after 24 hrs by JC1 staining-based flow cytometric analysis (reference value: 2.7%); format: functional
PANC-1 [18] = assay: Induction of apoptosis in human PANC1 cells assessed as PARP cleavage at 50 uM after 24 hrs by Western blot analysis; format: functional, cell-based; method in brief: as §2
[19] = Cytotoxicity against human A172 cells assessed as growth inhibition after 48 hrs by MTT assay; conditions: A 172, 48 h
PANC-1 [20] = assay: Downregulation of Bcl-xL expression in human PANC1 cells at 50 uM after 24 hrs by Western blot analysis; format: functional, cell-based; method in brief: as §2
PANC-1 [21] = assay: Cytotoxicity against human PANC1 cells assessed as growth inhibition after 48 hrs by MTT assay; conditions: PANC-1, 48 h
PANC-1 [22] = assay: Induction of apoptosis in human PANC1 cells assessed as procaspase-8 cleavage at 50 uM after 24 hrs by Western blot analysis; format: functional, cell-based; method in brief: as §2
T98G [23] = assay: Cytotoxicity against human T98G cells assessed as growth inhibition at 50 uM by MTT assay; format: functional, cell-based; conditions: TDE = time-dependent effect
REH = assay: Cytotoxicity against human REH cells assessed as growth inhibition after 48 hrs by MTT assay
ASPC1 = assay: Cytotoxicity against human AsPC1 cells assessed as growth inhibition after 48 hrs by MTT assay; conditions: ASPC1, 48 h
PANC-1 [24] = assay: Downregulation of total Bid expression in human PANC1 cells at 50 uM after 24 hrs by Western blot analysis; format: functional, cell-based; method in brief: as §2
MIA PaCa-2 = assay: Cytotoxicity against human MIAPaCa2 cells assessed as growth inhibition after 48 hrs by MTT assay; conditions: MIA PaCa-2, 48 h
MOLT-3 = assay: Cytotoxicity against human MOLT3 cells assessed as growth inhibition after 48 hrs by MTT assay; conditions: MOLT-3, 48 h
PANC-1 [25] = assay: Induction of apoptosis in human PANC1 cells at 30 uM after 24 hrs by 7-AAD-based FACS flow cytometric analysis (reference value: 5.18%); format: functional
T98G [26] = assay: Cytotoxicity against human T98G cells assessed as growth inhibition after 48 hrs by MTT assay
PANC-1 [27] = assay: Induction of apoptosis in human PANC1 cells assessed as procaspase-7 cleavage at 50 uM after 24 hrs by Western blot analysis; format: functional, cell-based; method in brief: as §2
SW480 = assay: Cytotoxicity against human SW480 cells assessed as growth inhibition after 48 hrs by MTT assay; conditions: SW480, 48 h
PANC-1 [28] = assay: Induction of apoptosis in human PANC1 cells at 30 uM after 24 hrs by dUTP-FITC staining-based TUNEL assay (reference value: 0.17%); format: functional
PANC-1 [29] = assay: Induction of apoptosis in human PANC1 cells assessed as procaspase-9 cleavage at 50 uM after 24 hrs by Western blot analysis; format: functional, cell-based; method in brief: as §1

CC(C)=CCC[C@]1(C)C=Cc2c(c(C)cc3c2[nH]c2ccccc23)O1
Activity (T98G [1]): 9.58% | Activity (T98G [2]): Active | Activity (T98G [3]): Active | Activity (T98G [4]): Active | IC50 (K562): 25 µM | IC50 [5]: 25 µM | IC50 [6]: 25 µM | IC50 [7]: 25 µM | IC50 (NCI-H23): 25 µM | IC50 [8]: 25 µM | Activity (T98G [9]): Active | IC50 (MOLT-4): 25 µM | Activity (T98G [10]): 16.72% | Activity (T98G [11]): Active | IC50 [12]: 25 µM | Activity (T98G [13]): inactive | Activity [14]: Active | IC50 (HeLa): 25 µM | IC50 (A549): 25 µM | IC50 (HCT-116): 25 µM | Activity (T98G [15]): Active | Activity (T98G [16]): 10.13% | Activity (PANC-1 [17]): 15.3% | Activity (PANC-1 [18]): Active | IC50 [19]: 25 µM | Activity (PANC-1 [20]): Active | IC50 (PANC-1 [21]): 25 µM | Activity (PANC-1 [22]): Active | growth inhibition (GI) (T98G [23]): tde | IC50 (REH): 25 µM | IC50 (ASPC1): 25 µM | Activity (PANC-1 [24]): Active | IC50 (MIA PaCa-2): 25 µM | IC50 (MOLT-3): 25 µM | Activity (PANC-1 [25]): 17.06% | IC50 (T98G [26]): 25 µM | Activity (PANC-1 [27]): Active | IC50 (SW480): 25 µM | Activity (PANC-1 [28]): 1.13% | Activity (PANC-1 [29]): Active
